According to ChEMBL document CHEMBL1127811, “Inhibitors of cholesterol biosynthesis. 2. Hypocholesterolemic and antioxidant activities of benzopyran and tetrahydronaphthalene analogues of the tocotrienols” (J Med Chem, 1994):

Key:
HepG2 = test: In vitro inhibition of cholesterol biosynthesis in Hep G2 cells; assay type: functional, Homo sapiens; design: concentration or dose not given beside the values
How it was run: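 HepG2 human hepatoma cells incubated 4 h with compound at 10 μM, DMSO vehicle controls. Mean % inhibition vs controls, SD ≤ ±10%, n ≥ 8.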

[1] = Compound oxidation potential using cyclic voltametry; assay type: ADME
[2] = molecular target: T1, 3-hydroxy-3-methylglutaryl-coenzyme A reductase (Homo sapiens) (UniProt P04035); test: In vitro suppression of HMG-CoA reductase (HMGR) in Hep G2 cells; assay type: cell-based; design: concentration or dose not given beside the values; details: HepG2, concentration not given here
T1 sequence (whole entry): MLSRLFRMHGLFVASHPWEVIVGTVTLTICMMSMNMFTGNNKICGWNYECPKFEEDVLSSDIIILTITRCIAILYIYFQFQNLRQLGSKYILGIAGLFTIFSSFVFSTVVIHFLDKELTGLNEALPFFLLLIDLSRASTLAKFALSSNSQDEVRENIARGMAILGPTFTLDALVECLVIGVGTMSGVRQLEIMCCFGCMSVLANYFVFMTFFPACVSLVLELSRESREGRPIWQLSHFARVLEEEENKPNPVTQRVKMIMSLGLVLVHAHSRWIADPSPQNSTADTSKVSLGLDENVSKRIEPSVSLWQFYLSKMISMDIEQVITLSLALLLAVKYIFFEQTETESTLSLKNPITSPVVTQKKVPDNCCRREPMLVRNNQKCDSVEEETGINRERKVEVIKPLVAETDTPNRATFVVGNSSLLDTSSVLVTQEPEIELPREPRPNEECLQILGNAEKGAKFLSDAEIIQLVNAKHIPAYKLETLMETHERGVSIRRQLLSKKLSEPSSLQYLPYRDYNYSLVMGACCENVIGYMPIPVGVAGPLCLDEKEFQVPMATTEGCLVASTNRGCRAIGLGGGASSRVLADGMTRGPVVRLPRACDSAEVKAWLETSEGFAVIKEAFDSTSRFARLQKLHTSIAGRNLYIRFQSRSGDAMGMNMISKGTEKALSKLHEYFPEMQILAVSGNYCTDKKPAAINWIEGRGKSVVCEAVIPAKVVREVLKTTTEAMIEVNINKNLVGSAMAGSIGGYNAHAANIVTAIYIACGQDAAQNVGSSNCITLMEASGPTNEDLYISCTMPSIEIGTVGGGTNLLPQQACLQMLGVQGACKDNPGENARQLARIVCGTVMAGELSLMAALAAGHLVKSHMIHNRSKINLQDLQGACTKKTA
How it was run: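 HepG2 cells treated 4 h with compound at 10 μM, DMSO vehicle controls. HMG-CoA reductase activity assayed in microsomal fraction isolated at end of incubation. Mean % suppression vs controls, SD ≤ ±10%, n ≥ 8.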

[3] = LDL oxidation assay as spectrophotometric determination of TBARS; assay type: functional
How it was run: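 LDL (0.5 mg/mL protein stock) in saline/20 mM HEPES with drug in ethanol, oxidised by CuSO4 (4 × 10⁻⁴ M stock), 37 °C, 5 h, in duplicate. Stopped with EDTA; TCA/TBA added, boiled 30 min, A535 read. Malonaldehyde equivalents from tetramethoxypropane standard curve. IC50 = concentration inhibiting 50% TBARS vs ethanol controls.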

Gallus gallus [4] = species on record: Gallus gallus; test: Hypocholesterolemic activity in 6-week old male mormocholesterolemic chickens using experiment 2; assay type: functional
How it was run: (§1)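 Six-week-old male chickens fed corn-soybean control diet with test compound at 50 ppm. Birds fasted 36 h, then refed 48 h before sacrifice. Serum total, LDL and HDL cholesterol and triglycerides measured (mg/100 mL), HDL/total ratio computed. Means ± SD, n = 6–12 per group, also as % of control. Significance p < 0.01 within each study.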

Gallus gallus [5] = species on record: Gallus gallus; test: Ratio of HDL/total cholesterol value; assay type: functional; how it was run: as §1
Gallus gallus [6] = species on record: Gallus gallus; test: (§2) Hypocholesterolemic activity in 6-week old male mormocholesterolemic chickens using experiment 3; assay type: functional
How it was run: (§3)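 Male chickens, 6 weeks old. Test compound mixed at 50 ppm into a corn-soybean control diet; controls get the diet alone. After the feeding period, birds are fasted 36 h and refed 48 h before sacrifice. Serum total, LDL and HDL cholesterol (mg/100 mL) and triglycerides measured; expressed as mean ± SD and percent of control, n = 6–12 per group.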

Gallus gallus [7] = species on record: Gallus gallus; test: as §2; assay type: functional; how it was run: as §1; remark: listed apart in the source
Gallus gallus [8] = species on record: Gallus gallus; test: (§4) Hypocholesterolemic activity in 6-week old male mormocholesterolemic chickens using experiment 4; assay type: functional; how it was run: as §1
Gallus gallus [9] = species on record: Gallus gallus; test: as §4; assay type: functional; how it was run: as §3; remark: listed apart in the source
Gallus gallus [10] = species on record: Gallus gallus; test: (§5) Hypocholesterolemic activity in 6-week old male mormocholesterolemic chickens using experiment 1; assay type: functional; how it was run: as §3
Gallus gallus [11] = species on record: Gallus gallus; test: as §5; assay type: functional; how it was run: as §1; remark: listed apart in the source

Row | Compound | Inhibition (HepG2) [%] | Potential [1] | inhibition [2] [%] | IC50 [3] [nM] | Ratio (Gallus gallus [5]) | further results
1 | CC(C)=CCC/C(C)=C/CC/C(C)=C/CCc1oc2c(C)c(C)c(O)cc2c(=O)c1O | 61 | 1.2 |  |  |  | 
2 | CC(C)=CCC/C(C)=C/CC/C(C)=C/CCC1(C)CC(O)c2cc(O)c(C)c(C)c2O1 (stereo not drawn) | 56 | 0.96 |  |  |  | 
3 | CC(C)=CCC/C(C)=C/CCC#CCCC1(C)CCc2cc(O)c(C)c(C)c2O1 (stereo not drawn) | 81 |  | 46 |  |  | 
4 | CC(C)=CCC/C(C)=C/CC/C(C)=C/CCC1(C)CCc2ccc(O)cc2O1 (stereo not drawn) | 58 | 1.44 |  | > 10000 |  | 
5 | CC(C)=CCC/C(C)=C/CC/C(C)=C/CCC1(C)CCc2cc(O)c(F)cc2O1 (stereo not drawn) | 60 | 1.21 | 33 | 3000 |  | 
6 | CC(C)=CCC/C(C)=C/CC/C(C)=C/CCC1(C)CCc2cc(C)c(C)cc2O1 (stereo not drawn) | 33 |  |  |  |  | 
7 | CC(C)=CCC/C(C)=C/CC/C(C)=C/CCC1Oc2c(cc(O)c(C)c2C)C(=O)/C1=N\O (stereo not drawn) | 84 |  |  |  |  | 
8 | CC(C)=CCC/C(C)=C/CC/C(C)=C/CCC1(C)CCc2cc(O)ccc2O1 (stereo not drawn) | 62 | 1.05 | 53 | 600 | 0.61 | Triglycerides (Gallus gallus [4]): 80 mg 100ml-1
9 | CC(C)=CCC/C(C)=C/CC/C(C)=C/CCC1(C)CCc2cc(O)cc(C#N)c2O1 (stereo not drawn) | 63 |  |  |  | 0.62 | LDL cholesterol (Gallus gallus [6]): 54 mg 100ml-1; HDL cholesterol (Gallus gallus [7]): 94 mg 100ml-1; Total cholesterol (Gallus gallus [7]): 151 mg 100ml-1; Triglycerides (Gallus gallus [7]): 83 mg 100ml-1
10 | CCCCC/C=C\C/C=C\CCCCCCCC1(C)CCc2cc(O)c(C)c(C)c2O1 (stereo not drawn) | 18 |  |  |  |  | 
11 | CC(C)=CCC/C(C)=C/CC/C(C)=C/CCC1(C)CCc2c(cc(C)c(O)c2C)O1 (stereo not drawn) | 42 | 1.06 | 40 | > 10000 |  | 
12 | CC(C)=CCC/C(C)=C/CC/C(C)=C/CCC1CCc2cc(O)ccc2C1 (stereo not drawn) | 40 |  |  |  | 0.62 | LDL cholesterol (Gallus gallus [6]): 57 mg 100ml-1; HDL cholesterol (Gallus gallus [7]): 94 mg 100ml-1; Total cholesterol (Gallus gallus [7]): 152 mg 100ml-1; Triglycerides (Gallus gallus [7]): 76 mg 100ml-1
13 | COc1cc2c(c(C)c1C)OC(C)(CC/C=C(\C)CC/C=C(\C)CCC=C(C)C)CC2 (stereo not drawn) | 0 |  |  |  |  | 
14 | CC(C)=CCC/C(C)=C/CC/C(C)=C/CCC1(C)CCc2cc(O)cc(Br)c2O1 (stereo not drawn) | 62 |  |  |  | 0.67 | LDL cholesterol (Gallus gallus [6]): 45 mg 100ml-1; HDL cholesterol (Gallus gallus [7]): 93 mg 100ml-1; Total cholesterol (Gallus gallus [7]): 139 mg 100ml-1; Triglycerides (Gallus gallus [7]): 87 mg 100ml-1
15 | C/C(=C\CCC1(C)CCc2cc(O)c(F)cc2O1)CO (stereo not drawn) | 15 |  |  | > 10000 |  | 
16 | CC(C)=CCC/C(C)=C/CCC1(C)CCc2cc(O)ccc2O1 (stereo not drawn) | 48 |  | 52 | 2000 | 0.72 | HDL cholesterol (Gallus gallus [8]): 93 mg 100ml-1; Total cholesterol (Gallus gallus [8]): 130 mg 100ml-1; Triglycerides (Gallus gallus [8]): 73 mg 100ml-1; LDL cholesterol (Gallus gallus [9]): 33 mg 100ml-1
17 | CC(C)=CCC/C(C)=C/CC/C(C)=C/CCC1(C)CC(=O)c2cc(O)c(C)c(C)c2O1 (stereo not drawn) | 93 | 1.2 | 16 | 2000 | 0.81 | LDL cholesterol (Gallus gallus [10]): 36 mg 100ml-1; HDL cholesterol (Gallus gallus [11]): 108 mg 100ml-1; Total cholesterol (Gallus gallus [11]): 133 mg 100ml-1; Triglycerides (Gallus gallus [11]): 64 mg 100ml-1
18 | CC(C)=CCC/C(C)=C/CC/C(C)=C/CCC1(C)CCc2cccc(O)c2O1 (stereo not drawn) | 46 | 1.24 |  |  |  | 
19 | CC(C)=CCC/C(C)=C/CC/C(C)=C/CCC1(C)CCc2ccc(O)c(O)c2O1 (stereo not drawn) | 27 | 1.26 |  |  |  | 
